The list is not random: actives were taken first. Their share in the collection is about 1.3%.
PTPN22 act: increases human PTPN22 phosphatase activity; activation, % at 2 µM; actives 0.11% (n = 96,000); Q9Y2R2; recombinant LYP, DiFMUP fluorescence; 0 = plate median, 100 = signal doubled;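 active means activation at 2 µM above a set limit, the mean plus 5 SD, cut at about 37% in these data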
HIV Rev-RRE inh: disrupts HIV-1 Rev binding to RRE RNA; AID 704; actives 0.79% (n = 97,000); P05866; inhibition, % at 8 µM; Rev peptide-RRE RNA binding, FRET;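 active means inhibition above the screen-wide mean plus 3 SD, cut at about 35% in these data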;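 further: 0% = median DMSO wells and 100% = median Neomycin B control wells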
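Test system: Cy5-tagged RRE RNA duplex with fluorescein-tagged Rev peptide; Probe or stimulus: labelled Rev peptide; Schedule: 5 min preincubation and 15 min binding, 25 °C; Signal: FRET fluorescence readout; Evaluation: % inhibition from 671/540 nm acceptor-to-donor ratio, scaled between controls; Control set: DMSO and neomycin B.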
EphB4 ephrin blk: blocks human EphB4 binding to ephrin-B2 | P54760 | EphB4 LBD / TNYL-RAW-Alexa532 peptide, fluorescence polarization | inhibition, % at 7 µM | actives 0.15% (n = 97,000);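 active means inhibition above the screen-wide mean inhibition plus 3 SD, cut at about 15% in these data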;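 further: 0% = DMSO wells and 100% = excess unlabeled TNYL-RAW peptide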
LYP inh 2: inhibitors of human LYP (PTPN22) phosphatase; Q9Y2R2; recombinant LYP catalytic domain, DiFMUP fluorescence; inhibition, % at 2 µM; actives 0.21% (n = 96,000);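 active means inhibition at 2 µM at or above a set limit, the screen mean plus 3 SD, cut at about 24% in these data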;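 further: 0% = DMSO with enzyme and 100% = enzyme fully blocked by orthovanadate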
LYP act confirm: LYP (PTPN22) phosphatase activation confirmation. shares compounds with PTPN22 act. Recombinant LYP, DIFMUP fluorescence; zero set by plate's median compound well. activation, % at 2 µM. 100 tested, under 10 active. AID 1031; call rule not given here
* hit, by the source's call; . = no result given.

SMILES | PTPN22 act | HIV Rev-RRE inh | EphB4 ephrin blk | LYP inh 2 | LYP act confirm
O=C(NCCOC(=O)c1ccc(Cl)cc1)c1cccnc1 | -1 | -1 | 2 | 1 | .
Cc1ccc(S(=O)(=O)C(C#N)c2nc3ccccc3nc2N2CCCC2)cc1 (centres undefined) | -6 | 77* | 5 | 4 | .
O=C1C2C3C=CC(C4CC34)C2C(=O)N1/N=C/c1ccc(-c2ccc(F)cc2[N+](=O)[O-])o1 (centres undefined) | -11 | 42* | 1 | 13 | .
O=c1oc2ccccc2c(Nc2cccc(O)c2)c1[N+](=O)[O-] | -13 | 25 | 1 | 14 | .
CCCCCc1ccc(S(=O)(=O)NCCc2ccncc2)cc1 | -2 | 12 | 8 | 5 | .
COc1ccc(Nc2c(C)cccc2C)cc1 | 39* | -3 | 1 | -40 | -1
CCOc1ccc(N2C(=O)CN=C2Nc2ccccc2Cl)cc1 | 1 | 0 | 2 | 0 | .

Assay outcomes as filed in PubChem BioAssay.
